# From PubChem BioAssay AID624340 (The Scripps Research Institute Molecular Screening Center, 2012)
# Values joined by “and” are separate entries in the source; they are usually repeats but may differ in a detail not shown here. Equal entries are not always repeated. Active and inactive are the calls of the source.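 The calls were made as follows: active = IC50 at or below 10 µM; inactive = IC50 above 10 µM.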
# Molecular target: Insulin-degrading enzyme (Homo sapiens) (UniProt P14735)
# Test: fluorescence artefact check, IDE FRET1 cleavage – biochemical, FRET1 substrate, round 2, artefact control for IDE inhibitor project, late-stage follow-up (AID 624340)
# Details: recombinant WT IDE
# Outline: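 System: recombinant WT IDE / Reagent: FRET1 peptide substrate at 1 µM final / Incubation: kinetic read every 2 min over 2 h, 22 °C / Technique: kinetic fluorescence intensity read at 385 nm emission, 335 nm excitation / Read-out basis: IC50 from sigmoidal fit of initial-rate percent activity / Control set: DMSO high, no-enzyme low controls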
# Sequence of Insulin-degrading enzyme (Homo sapiens) (P14735 whole entry, looked up): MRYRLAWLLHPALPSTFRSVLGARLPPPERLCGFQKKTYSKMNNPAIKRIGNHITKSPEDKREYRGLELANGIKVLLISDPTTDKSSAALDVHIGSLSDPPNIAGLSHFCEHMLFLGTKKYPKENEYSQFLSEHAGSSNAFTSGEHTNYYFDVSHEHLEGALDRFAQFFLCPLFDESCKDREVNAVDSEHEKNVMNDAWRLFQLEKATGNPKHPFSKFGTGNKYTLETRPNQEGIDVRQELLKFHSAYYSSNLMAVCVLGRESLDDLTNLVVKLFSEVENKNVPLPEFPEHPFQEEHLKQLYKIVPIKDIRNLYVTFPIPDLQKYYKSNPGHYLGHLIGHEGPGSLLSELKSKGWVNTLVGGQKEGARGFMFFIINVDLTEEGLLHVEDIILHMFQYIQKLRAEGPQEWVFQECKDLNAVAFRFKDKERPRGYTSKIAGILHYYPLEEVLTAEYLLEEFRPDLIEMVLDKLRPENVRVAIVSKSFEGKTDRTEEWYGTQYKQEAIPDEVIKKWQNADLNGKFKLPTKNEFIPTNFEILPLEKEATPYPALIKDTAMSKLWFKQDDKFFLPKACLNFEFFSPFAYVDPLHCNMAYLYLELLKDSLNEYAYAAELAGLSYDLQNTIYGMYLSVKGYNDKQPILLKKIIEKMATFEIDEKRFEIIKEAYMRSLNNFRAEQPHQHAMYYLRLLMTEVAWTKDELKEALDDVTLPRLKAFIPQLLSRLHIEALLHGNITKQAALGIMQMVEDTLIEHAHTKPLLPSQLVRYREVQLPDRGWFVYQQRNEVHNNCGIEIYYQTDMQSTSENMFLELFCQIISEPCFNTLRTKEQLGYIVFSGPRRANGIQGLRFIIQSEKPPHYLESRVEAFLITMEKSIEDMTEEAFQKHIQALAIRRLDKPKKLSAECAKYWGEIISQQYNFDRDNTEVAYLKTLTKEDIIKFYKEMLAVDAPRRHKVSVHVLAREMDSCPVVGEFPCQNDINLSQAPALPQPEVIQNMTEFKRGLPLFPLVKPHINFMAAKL
row,Structure (SMILES),IC50
1,c1coc(Cn2c(SCc3nc4ccccc4[nH]3)nnc2-c2cccs2)c1,> 100 µM (inactive)
2,O=C(c1ccc(Oc2ccc(F)cc2)cc1)N1CCN(C(=O)C2COc3ccccc3O2)CC1 (stereo not given),> 100 µM (inactive)
3,O=C(c1ccc(OCC2CCCO2)cc1)N1CCN(C(=O)C2COc3ccccc3O2)CC1 (stereo not given),> 100 µM (inactive)
4,c1coc(Cn2c(SCc3nc4ccccc4[nH]3)nnc2-c2cnccn2)c1,> 100 µM (inactive)
5,c1ccc(-c2nnc(SCc3nc4ccccc4[nH]3)n2Cc2ccco2)cc1,> 100 µM (inactive)
6,Cc1ccc(-c2nnc(SCc3nc4ccccc4[nH]3)n2Cc2ccco2)cc1,> 100 µM (inactive)
7,c1ccc(-c2nnc(SCc3nc4ccccc4[nH]3)n2Cc2ccco2)nc1,> 100 µM (inactive)
8,CC(=O)Nc1ccccc1C(=O)N1CCN(C(=O)C2COc3ccccc3O2)CC1 (stereo not given),inactive
9,CCOc1ccc(C(=O)N2CCN(C(=O)C3COc4ccccc4O3)CC2)cc1 (stereo not given),> 100 µM (inactive)
10,c1coc(Cn2c(SCc3nc4ccccc4[nH]3)nnc2-c2ccco2)c1,> 100 µM (inactive)
11,Cc1ccc(COCc2nnc(SCc3nc4ccccc4[nH]3)n2Cc2ccco2)cc1,> 100 µM (inactive)
12,O=C(c1ccc2nc(C(F)(F)F)[nH]c2c1)N1CCN(C(=O)C2COc3ccccc3O2)CC1 (stereo not given),inactive
13,Clc1ccc(COCc2nnc(SCc3nc4ccccc4[nH]3)n2Cc2ccco2)cc1,> 100 µM (inactive)
14,Cc1nc(COc2ccc(C(=O)N3CCN(C(=O)C4COc5ccccc5O4)CC3)cc2)cs1 (stereo not given),> 100 µM (inactive)

# Continued, values first:
row,IC50,Structure (SMILES)
1,inactive,COc1cccc(C(=O)N2CCN(C(=O)C3COc4ccccc4O3)CC2)c1 (stereo not given)
2,5.89 µM and > 100 µM (inactive),COc1ccc(C(=O)N2CCN(C(=O)C3COc4ccccc4O3)CC2)cc1 (stereo not given)
3,> 100 µM (inactive),COc1ccc(C(=O)N2CCN(C(=O)CCc3c[nH]c4ccccc34)CC2)cc1OC
4,> 100 µM (inactive),COc1ccc(C(=O)N2CCN(C(=O)COc3ccc(Cl)cc3)CC2)cc1OC
5,> 100 µM (inactive),COc1ccc(C(=O)N2CCN(C(=O)C(c3ccccc3)c3ccccc3)CC2)cc1OC
6,> 100 µM (inactive),COc1cc(C(=O)N2CCN(C(=O)C3COc4ccccc4O3)CC2)cc(Cl)c1OC (stereo not given)
7,> 100 µM (inactive),COc1ccc(OCC(=O)N2CCN(C(=O)c3ccc(OC)c(OC)c3)CC2)cc1
8,> 100 µM (inactive),COc1ccc(C(=O)N2CCN(C(=O)C3CC(=O)N(c4ccccc4)C3)CC2)cc1OC (stereo not given)
9,> 100 µM (inactive),O=C(c1ccc(Oc2ccccc2)cc1)N1CCN(C(=O)C2COc3ccccc3O2)CC1 (stereo not given)
10,> 100 µM (inactive),COc1ccc(C(=O)N2CCN(C(=O)COc3ccccc3)CC2)cc1OC
11,> 100 µM (inactive),COc1ccc(C(=O)N2CCN(C(=O)COc3ccc(C)cc3)CC2)cc1OC
